Data set [1] has as its system A549. Nature of the data set: Cytotoxicity against human A549 cells assessed as decrease in cell viability after 24 hrs by MTT assay. Conditions: A549, 24 h. It is filed as functional, cell-based. The procedure, abridged:
(§1)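 Viability was read as cellular MTT reduction. Cisplatin and GSK690693 were run as reference controls. IC50 values were derived for each cell line.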
(In general: Tetrazolium dyes change colour on reduction, which living cells bring about.)

Data set [2] deals with C6. Nature of the data set: Cytotoxicity against rat C6 cells assessed as decrease in cell viability after 24 hrs by MTT assay. It counts as functional, cell-based. Conditions: C6, 24 h. The procedure, abridged:
as §1

Data set [3] can be described thus: Selectivity index, ratio of IC50 for mouse NIH/3T3 cells to IC50 for rat C6 cells. It is filed as toxicity. The note with it: NIH/3T3 cells versus C6 cells, read-out: Ratio IC50. Put shortly: (§2)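 Selectivity index = IC50 for NIH/3T3 normal fibroblasts / IC50 for the cancer line (A549 or C6). […] An IC50 above 403.00 was taken as 403.00.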
Another data set relates to NIH3T3. Nature of the data set: Cytotoxicity against mouse NIH/3T3 cells assessed as decrease in cell viability after 24 hrs by MTT assay. It counts as cell-based. Conditions: NIH3T3, 24 h. The procedure, abridged:
as §1

A short description of data set [4]: Selectivity index, ratio of IC50 for mouse NIH/3T3 cells to IC50 for human A549 cells. It counts as toxicity. The note with it: NIH/3T3 cells versus A549 cells, read-out: Ratio IC50. The procedure, abridged:
as §2

Data set [5] concerns the target RAC-alpha serine/threonine-protein kinase (Rattus norvegicus, UniProt P47196). Nature of the data set: Inhibition of Akt in rat C6 cells after 24 hrs by ELISA. It counts as cell-based. The procedure, abridged:
(§3)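 In-cell colorimetric ELISA: 10,000 cells/well were treated 24 h, then fixed in 4% formaldehyde for 15 min, permeabilised, quenched and blocked. Primary antibody ran overnight at 4 °C, then HRP conjugate for 30 min, then TMB; absorbance was read at 450 nm. Wells were in triplicate and blank-subtracted. Activity is relative to untreated cells; IC50 came from graphs of three concentrations.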
(In general: ELISA stands for enzyme-linked immunosorbent assay.)

Data set [6] has as its system A549. Nature of the data set: Induction of apoptosis in human A549 cells assessed as caspase-3 negative cell level at IC50 after 24 hrs by FITC-A labeled flow cytometry (reference value: 98.1%). It is filed as functional.
The subject of data set [7] is C6. Nature of the data set: Induction of apoptotic morphological alterations in rat C6 cells assessed as disruption of cellular organization at IC50 after 24 hrs by transmission electron microscopy. It is filed as functional, cell-based. The procedure, abridged: (§4)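 Cells were fixed in 2.5% glutaraldehyde in 0.1 M PBS pH 7.4 and held overnight at 4 °C, then agar-embedded and post-fixed in 2% osmium tetroxide. They were dehydrated through graded ethanol, embedded in EPON 812, ultrathin-sectioned and examined by transmission electron microscopy.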

For data set [8], the system named is C6. Nature of the data set: Induction of apoptosis in rat C6 cells assessed as early/late apoptotic cells at IC50 after 24 hrs by Annexin V-FITC/PI staining based flow cytometry (reference value: 8%). It is filed as functional. (In flow cytometry, cells or beads pass a laser one at a time.)
In data set [9] the test system is A549. The data set can be described thus: Induction of mitochondrial membrane potential loss in human A549 cells assessed as intact mitochondrial membrane potential at IC50 measured after 24 hrs by JC-1 staining based flow cytometric analysis (reference value: 90.4%). It counts as functional.
Data set [10] relates to C6. The data set can be described thus: Induction of apoptotic morphological alterations in rat C6 cells assessed as cell shrinkage at IC50 after 24 hrs by transmission electron microscopy. It is filed as functional, cell-based. Put shortly:
as §4

Data set [11] deals with A549. Nature of the data set: Induction of mitochondrial membrane potential loss in human A549 cells at IC50 measured after 24 hrs by JC-1 staining based flow cytometric analysis (reference value: 9.8%). It is filed as functional.
Data set [12] has as its system A549. The data set can be described thus: Induction of apoptotic morphological alterations in human A549 cells assessed as organellar membrane damage at IC50 after 24 hrs by transmission electron microscopy. It counts as functional, cell-based. Put shortly: as §4
Data set [13] relates to A549. Nature of the data set: Induction of apoptosis in human A549 cells assessed as early/late apoptotic cells at IC50 after 24 hrs by Annexin V-FITC/PI staining based flow cytometry (reference value: 7.1%). It is filed as functional.
Data set [14] deals with C6. Nature of the data set: Induction of apoptotic morphological alterations in rat C6 cells assessed as DNA condensation at IC50 after 24 hrs by transmission electron microscopy. It is filed as functional, cell-based. The procedure, abridged: as §4
Data set [15] concerns A549. Nature of the data set: Induction of apoptotic morphological alterations in human A549 cells assessed as DNA condensation at IC50 after 24 hrs by transmission electron microscopy. It is filed as functional, cell-based. Put shortly:
as §4

The subject of data set [16] is C6. The data set can be described thus: Induction of mitochondrial membrane potential loss in rat C6 cells at IC50 measured after 24 hrs by JC-1 staining based flow cytometric analysis (reference value: 19.9%). It is filed as functional.
The test system of data set [17] is A549. The data set can be described thus: Induction of apoptotic morphological alterations in human A549 cells assessed as disruption of cellular organization at IC50 after 24 hrs by transmission electron microscopy. It counts as functional, cell-based. The procedure, abridged:
as §4

For data set [18], the target named is RAC-alpha serine/threonine-protein kinase (Homo sapiens, UniProt P31749). The data set can be described thus: Inhibition of Akt in human A549 cells after 24 hrs by ELISA. It counts as cell-based. The procedure, abridged: as §3
Sequence of RAC-alpha serine/threonine-protein kinase (Homo sapiens, UniProt P31749) (P31749 whole entry): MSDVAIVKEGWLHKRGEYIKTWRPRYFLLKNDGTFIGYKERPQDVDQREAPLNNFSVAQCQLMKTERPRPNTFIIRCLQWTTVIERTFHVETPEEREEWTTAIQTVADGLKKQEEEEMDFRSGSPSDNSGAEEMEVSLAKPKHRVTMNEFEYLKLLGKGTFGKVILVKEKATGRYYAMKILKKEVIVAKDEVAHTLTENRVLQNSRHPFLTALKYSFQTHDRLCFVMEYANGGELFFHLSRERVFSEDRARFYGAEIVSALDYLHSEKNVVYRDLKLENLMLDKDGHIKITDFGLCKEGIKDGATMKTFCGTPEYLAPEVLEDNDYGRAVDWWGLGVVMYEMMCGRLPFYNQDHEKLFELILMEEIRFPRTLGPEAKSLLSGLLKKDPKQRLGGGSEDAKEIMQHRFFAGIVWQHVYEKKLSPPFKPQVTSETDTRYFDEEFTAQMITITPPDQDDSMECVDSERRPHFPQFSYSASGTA
Data set [19] relates to A549. Nature of the data set: Induction of apoptotic morphological alterations in human A549 cells assessed as rounding of cells at IC50 after 24 hrs by transmission electron microscopy. It is filed as functional, cell-based. Put shortly: as §4
Data set [20] deals with A549. The data set can be described thus: Induction of apoptosis in human A549 cells assessed as viable cells at IC50 after 24 hrs by Annexin V-FITC/PI staining based flow cytometry (reference value: 89%). It is filed as functional.
The test system of data set [21] is C6. Nature of the data set: Induction of apoptosis in rat C6 cells assessed as caspase-3 positive cell level at IC50 after 24 hrs by FITC-A labeled flow cytometry (reference value: 4.8%). It is filed as functional.
In data set [22] the test system is C6. The data set can be described thus: Induction of apoptotic morphological alterations in rat C6 cells assessed as organellar membrane damage at IC50 after 24 hrs by transmission electron microscopy. It counts as functional, cell-based. The procedure, abridged:
as §4

Data set [23] relates to C6. The data set can be described thus: Induction of apoptosis in rat C6 cells assessed as caspase-3 negative cell level at IC50 after 24 hrs by FITC-A labeled flow cytometry (reference value: 96.4%). It is filed as functional.
Data set [24] concerns A549. The data set can be described thus: Induction of apoptotic morphological alterations in human A549 cells assessed as cell shrinkage at IC50 after 24 hrs by transmission electron microscopy. It counts as functional, cell-based. The procedure, abridged:
as §4

Another data set concerns the target Focal adhesion kinase 1 (Rattus norvegicus, UniProt O35346). The data set can be described thus: Inhibition of FAK phasphorylation at Tyr397 residues in rat C6 cells after 24 hrs by ELISA. It counts as cell-based. Put shortly: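 Cell-based colorimetric ELISA in C6 cells treated 24 h: cells were fixed in 4% formaldehyde for 20 min, quenched, and blocked for 1 h. Anti-FAK pTyr397, anti-FAK and anti-GAPDH primaries ran overnight at 4 °C, then HRP secondaries for 1.5 h and substrate for 30 min. OD450 was read in duplicate wells; pFAK was normalised to GAPDH. IC50 came from graphs of three concentrations.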

The test system of data set [25] is A549. The data set can be described thus: Induction of apoptosis in human A549 cells assessed as caspase-3 positive cell level at IC50 after 24 hrs by FITC-A labeled flow cytometry (reference value: 2.1%). It is filed as functional.
Data set [26] relates to C6. The data set can be described thus: Induction of mitochondrial membrane potential loss in rat C6 cells assessed as intact mitochondrial membrane potential at IC50 measured after 24 hrs by JC-1 staining based flow cytometric analysis (reference value: 80%). It is filed as functional.
For data set [27], the system named is C6. Nature of the data set: Induction of apoptosis in rat C6 cells assessed as viable cells at IC50 after 24 hrs by Annexin V-FITC/PI staining based flow cytometry (reference value: 90%). It is filed as functional.
Data set [28] has as its system C6. Nature of the data set: Induction of apoptotic morphological alterations in rat C6 cells assessed as rounding of cells at IC50 after 24 hrs by transmission electron microscopy. It counts as functional, cell-based. Put shortly:
as §4

Each structure is given as a SMILES string. pIC50: −log10 of the molar value. Calls of active or inactive are those of the source. No cut-off for these calls is given here. Where only a bound is given, the exact number is not on record here.

Sequence of RAC-alpha serine/threonine-protein kinase (Rattus norvegicus, UniProt P47196) (P47196 whole entry): as the sequence (P31749 whole entry) above, with S2N, D46E, A50S, K112R, E117T, S137A, K389T, G410N, H415D counted along it
Sequence of Focal adhesion kinase 1 (O35346 whole entry): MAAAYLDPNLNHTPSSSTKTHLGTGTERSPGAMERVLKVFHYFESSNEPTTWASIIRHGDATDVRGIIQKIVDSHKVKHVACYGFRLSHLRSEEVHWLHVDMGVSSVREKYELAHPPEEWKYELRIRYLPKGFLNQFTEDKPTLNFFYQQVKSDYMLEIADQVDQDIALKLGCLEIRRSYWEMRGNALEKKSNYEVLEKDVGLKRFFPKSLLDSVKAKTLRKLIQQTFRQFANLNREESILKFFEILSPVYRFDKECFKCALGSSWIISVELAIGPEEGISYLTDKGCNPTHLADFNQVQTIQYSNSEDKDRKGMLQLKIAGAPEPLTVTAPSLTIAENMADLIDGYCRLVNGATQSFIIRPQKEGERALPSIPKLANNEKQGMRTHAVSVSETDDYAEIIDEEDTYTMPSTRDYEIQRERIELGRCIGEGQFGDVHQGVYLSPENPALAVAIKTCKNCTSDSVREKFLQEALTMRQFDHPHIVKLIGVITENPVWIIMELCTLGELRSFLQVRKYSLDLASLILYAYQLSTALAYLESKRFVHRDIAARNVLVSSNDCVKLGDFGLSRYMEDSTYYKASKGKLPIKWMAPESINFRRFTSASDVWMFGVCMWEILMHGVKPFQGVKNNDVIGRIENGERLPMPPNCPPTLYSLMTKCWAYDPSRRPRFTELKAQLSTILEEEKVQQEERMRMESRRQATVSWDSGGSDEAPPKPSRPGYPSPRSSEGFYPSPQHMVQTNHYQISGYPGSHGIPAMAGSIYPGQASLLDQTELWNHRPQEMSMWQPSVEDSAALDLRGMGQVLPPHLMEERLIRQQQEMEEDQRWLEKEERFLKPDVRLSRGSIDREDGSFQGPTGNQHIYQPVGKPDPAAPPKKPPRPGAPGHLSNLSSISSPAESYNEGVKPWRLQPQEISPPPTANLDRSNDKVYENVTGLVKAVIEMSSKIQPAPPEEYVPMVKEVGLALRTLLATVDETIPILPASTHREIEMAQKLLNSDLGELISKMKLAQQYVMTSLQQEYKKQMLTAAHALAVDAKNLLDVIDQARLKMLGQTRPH

Turning to `Cc1ccc2nc(NC(=O)CSc3nnc(COc4ccc5c(c4)CCCC5)o3)sc2c1`, the pIC50 is 3.68 with A549 [1], 3.97 in the data set with C6 [2] and under 3.39 with NIH3T3. The selectivity ratio in [3] is over 3.72; in [4], over 1.92.

Regarding `O=C(CSc1nnc(COc2ccc3c(c2)CCCC3)o1)Nc1nc2ccccc2s1`, the pIC50 is 3.61 in the data set with A549 [1], 3.81 with C6 [2] and 4.01 with NIH3T3. In addition, the results for the selectivity ratio in data set [3] and in [4] were 0.63 and 0.39, respectively.

Consider `CCn1c(-c2nonc2N)nc2c(C#CC(C)(C)O)ncc(OC[C@H]3CCCNC3)c21` [GSK-690693], for which the figures for the pIC50 (in the data set on A549 [1]; in data set [5]; in the data set with C6 [2]) were 3.98, 5.16 and 4.84, respectively.

On to `CCOc1ccc2nc(NC(=O)CSc3nnc(COc4ccc5c(c4)CCCC5)o3)sc2c1`, for which the pIC50 is 3.55 with A549 [1], 4.03 with C6 [2] and under 3.39 in the data set with NIH3T3. Moreover, the selectivity ratio is over 4.32 in [3] and over 1.42 in data set [4].

As for `O=C(CSc1nnc(COc2ccc3c(c2)CCCC3)o1)Nc1nc2ccc(F)cc2s1`, the Activity worked out at 93.5% with A549 [6]; 11.9% with C6 [8]; 78.2% with A549 [9]; 21% in the data set on A549 [11]; 17% in the data set on A549 [13]; 60.1% in the data set with C6 [16]. The Activity worked out at 79.1% with A549 [20]; 11.7% in the data set on C6 [21]; 90.8% in the data set with C6 [23]; 7.1% with A549 [25]; 32.6% in the data set on C6 [26]; 84.9% with C6 [27]. The outcome with C6 [7], in the data set with C6 [10], with A549 [12], with C6 [14], with A549 [15] and in the data set on A549 [17] was Active. Further, the outcome with A549 [19], with C6 [22], with A549 [24] and in the data set with C6 [28] was Active. Moreover, the pIC50 with A549 [1] was 4.04; in [18], 4.01; in data set [5] it was 3.78; in the data set with C6 [2], 4.05; on Focal adhesion kinase 1, 3.93; with NIH3T3, 3.54. For the same molecule, the values for the selectivity ratio in data set [3] and in data set [4] were 3.27 and 3.18, respectively.

As to `O=C(CSc1nnc(COc2ccc3c(c2)CCCC3)o1)Nc1nc2ccc([N+](=O)[O-])cc2s1`, the pIC50 in the data set with A549 [1] is 3.63; in the data set with C6 [2], 4.01; in the data set on NIH3T3 it was 3.47. For the same molecule, the values for the selectivity ratio in [3] and in [4] were 3.41 and 1.44, respectively.

For the molecule `O=C(CSc1nnc(COc2ccc3c(c2)CCCC3)o1)Nc1nccs1`, the pIC50 in the data set with A549 [1] was 3.64; in the data set on C6 [2], 3.67; in the data set with NIH3T3, under 3.39. Moreover, the selectivity ratio in [3] is over 1.89; in [4], over 1.76.

For the molecule `O=C(CSc1nnc(COc2ccc3c(c2)CCCC3)o1)Nc1nc2ccc(Cl)cc2s1`, the pIC50 with A549 [1] was 3.58; in the data set on C6 [2] it was 3.63; in the data set with NIH3T3, 3.61. For the same molecule, the selectivity ratio in [3] came to 1.04; in data set [4], 0.94.

Consider `O=C(CSc1nnc(COc2ccc3c(c2)CCCC3)o1)Nc1ncc([N+](=O)[O-])s1`, for which the Activity in the data set on A549 [6] is 95.1%; in the data set with C6 [8], 12.3%; with A549 [9] it was 2.4%; in the data set with A549 [11], 95.5%; in the data set with A549 [13], 25.3%; in the data set with C6 [16], 98%. For the same molecule, the Activity in the data set on A549 [20] is listed as 67.8%; in the data set on C6 [21] it was 11.3%; in the data set on C6 [23], 90.1%; in the data set with A549 [25], 5.4%; with C6 [26], 0.6%; in the data set with C6 [27], 80.8%. Besides, the outcome with C6 [7], in the data set with C6 [10], in the data set with A549 [12], in the data set with C6 [14], in the data set with A549 [15] and with A549 [17] was Active. Moreover, the result with A549 [19], with C6 [22], in the data set with A549 [24] and in the data set on C6 [28] was Active. Further, the pIC50 was 3.94 in the data set with A549 [1]; 3.86 in [18]; 4.35 in data set [5]; 4.18 in the data set on C6 [2]; 3.98 against Focal adhesion kinase 1; under 3.39 in the data set on NIH3T3. Further, the selectivity ratio in [3] was over 6.04; in data set [4] it was over 3.5.

As a reminder, the pIC50 is −log10 of the IC50, conventionally taken in molar units.

The values above are taken from ChEMBL document CHEMBL4152328, “Design, synthesis, in vitro and in silico evaluation of a new series of oxadiazole-based anticancer agents as potential Akt and FAK inhibitors” (Eur J Med Chem, 2018).
